V1aR counter: activates human V1a receptor in oxytocin agonist counter-screen; 320,000 compounds, 0.25% hits; CHO-V1R cells, Fluo-8 calcium fluorescence, agonist mode; 0% DMSO, 100% 3 nM vasopressin; AID 2797; activation, % at 3 µM; P37288;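 active means activation above the mean activation of all tested compounds plus 3 SD, per screening run, cut at about 20% in these data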;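 further: signal is peak over basal fluorescence ratio across a 100 second FLIPR read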
TAAR1 ag: agonists of human TAAR1; Q96RJ0; CHO RD-HGA16 TAAR1, Fluo-8 calcium fluorescence; vehicle wells 0%, saturating PEA agonist 100%; activation, % at 3 µM; 360,000 compounds, 0.99% hits; AID 624467;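 active means activation above the mean activation of all test compounds in the run plus 3 SD, cut at about 38% in these data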
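System: CHO RD-HGA16 cells carrying human TAAR1 plus Gα16; Incubation: 17-24 h seeding, 75 min 37 °C dye, 30 min RT; Measured by: Fluo-8 fluorescence, 5 s baseline then 140 s kinetic read; Control set: DMSO and PEA EC100; Replication: single well for each compound.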
OXTR potentiate: potentiates the human oxytocin receptor response. P30559. CHO-OTR cells, Fluo-8 calcium fluorescence, potentiator mode; 0% = oxytocin EC15, 100% = EC100. activation, % at 3 µM. 320,000 compounds, 0.061% hits. AID 2445;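 active means activation above that plate's cutoff, the mean activation of tested compounds plus 3 SD, cut at about 6.6% in these data, passing the limit was not always enough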;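 further: 100% uses oxytocin at 75 nM as the full agonist control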
Target sequence (P30559 whole entry, looked up): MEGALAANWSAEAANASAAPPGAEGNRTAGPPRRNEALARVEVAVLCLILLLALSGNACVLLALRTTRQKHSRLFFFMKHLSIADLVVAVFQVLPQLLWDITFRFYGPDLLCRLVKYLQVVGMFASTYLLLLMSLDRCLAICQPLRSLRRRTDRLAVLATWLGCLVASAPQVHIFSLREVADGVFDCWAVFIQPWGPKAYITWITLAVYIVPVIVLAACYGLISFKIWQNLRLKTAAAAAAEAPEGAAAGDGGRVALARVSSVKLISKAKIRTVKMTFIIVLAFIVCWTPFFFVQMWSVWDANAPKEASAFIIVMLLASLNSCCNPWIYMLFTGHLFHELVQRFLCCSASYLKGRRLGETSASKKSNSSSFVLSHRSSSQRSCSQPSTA
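System: human OTR in CHO cells / Also added: sub-maximal oxytocin, roughly EC15 / Control set: EC15 oxytocin low, 75 nM oxytocin high / Schedule: 6 min compound pre-incubation at room temperature, 100 s kinetic read / Compound: single-point 3.0 µM / Replication: singlicate / Technique: Fluo-8 calcium dye fluorescence / Read-out basis: % activation of max/min ratio relative to oxytocin controls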
OXTR agonist: activates the human oxytocin receptor; P30559; activation, % at 3 µM; CHO-OTR cells, Fluo-8 calcium fluorescence; normalized: DMSO 0%, oxytocin 100%; 320,000 compounds, 0.32% hits;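 active means activation above the mean of all tested compounds plus 3 SD, cutoff set per screening run, cut at about 20% in these data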;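 further: peak over basal fluorescence ratio from a 100 s FLIPR kinetic read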
TAAR1 antag: human TAAR1 antagonism | Q96RJ0 | CHO RD-HGA16 TAAR1, Fluo-8 calcium fluorescence, antagonist | inhibition, % at 3 µM | 360,000 compounds, 1.5% hits | AID 624466;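 active means inhibition above a per-plate cutoff, the mean inhibition of test compounds on that plate plus 3 SD, cut at about 49% in these data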;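 further: 0% = DMSO plus EC80 beta-PEA response and 100% = DMSO alone without agonist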
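System: CHO RD-HGA16 cells bearing hTAAR1. Reagent: EC80 β-phenethylamine stimulus. Schedule: seeding 17-24 h prior, 75-min 37 °C, 30-min RT dye loading. Signal: Fluo-8 intracellular calcium dye fluorescence, real-time kinetic reads. Read-out: % inhibition from peak post-agonist over basal fluorescence ratio. Benchmarks: vehicle wells and EC80 agonist wells. Replicates: n of 1.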
TAAR1 ag conf: human TAAR1 agonism, confirmed; shares compounds with TAAR1 ag; CHO RD-HGA16 TAAR1, Fluo-8 calcium fluorescence; scaled: DMSO 0%, maximal phenethylamine 100%; activation, % at 3 µM; 2,400 compounds, 82% hits; AID 651783;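 active means activation above a cutoff set at the run's mean compound activation plus 3 SD, cut at about 39% in these data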
Ga16 ag counter: nonselective agonist in parental cells, TAAR1 agonist counter-screen | shares compounds with TAAR1 ag | CHO-Ga16 parental, Fluo-8 calcium fluorescence; normalized to maximal ATP response, DMSO zero | 2,400 compounds, 50% hits | activation, % at 3 µM | AID 651787;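 active means activation above the run cutoff, the mean activation over all tested wells plus 3 SD, cut at about 12% in these data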;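 further: 0% = DMSO wells and 100% = maximal ATP response on the peak over basal ratio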
TAAR1 desens: human TAAR1 agonist that also desensitizes the receptor | shares compounds with TAAR1 ag | 2,400 compounds, 46% hits | inhibition, % at 3 µM | CHO RD-HGA16 hTAAR1, Fluo-8 calcium, beta-PEA response inhibition;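 active means inhibition above the run cutoff, the mean inhibition of all test compounds plus 3 SD, cut at about 49% in these data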;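 further: beta-PEA stimulus applied at its EC80; loss of beta-PEA calcium signal after compound pretreatment read as receptor desensitization; 0% = DMSO with beta-PEA at EC80 and 100% = DMSO alone without agonist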
Ga16 nonsel ant: nonselective Ga16 antagonism, counter-screen; 2,400 compounds, 39% hits; inhibition, % at 3 µM; CHO-Ga16 ATP-induced calcium, Fluo-8 fluorescence; shares compounds with TAAR1 ag;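 active means inhibition above the plate's mean compound inhibition plus 3 SD, computed per plate, cut at about 22% in these data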;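 further: 0% = EC80 ATP with DMSO and 100% = DMSO wells without ATP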
The depositor's hits bear a star; · = not tested or not shown. In the library only some 2.3% were active in any assay of this set; here they are far more common.

SMILES | V1aR counter | TAAR1 ag | OXTR potentiate | OXTR agonist | TAAR1 antag | TAAR1 ag conf | Ga16 ag counter | TAAR1 desens | Ga16 nonsel ant
O=C(Nc1ccc(Cl)c([N+](=O)[O-])c1)c1ccc(NCCCN2CCOCC2)c([N+](=O)[O-])c1 | 7 | 75* | -10 | 11 | 91* | 77* | 28* | 99* | 35*
Cc1ccnc(NC(=O)Nc2ccc3c(c2)OCO3)c1 | 1 | 47* | -5 | 1 | 4 | 87* | 0 | 66* | 4
COc1ccnc(Oc2ccccc2)c1C(=O)N/C=N/OCc1ccccc1 | 7 | 17 | 0 | 5 | 32 | · | · | · | ·
Cc1cc(C(F)(F)F)nn1CC(=O)NCc1cccs1 | 0 | 0 | 5 | 0 | 9 | · | · | · | ·
O=C(Cc1ccc(Cl)cc1)NC(=S)Nc1ccccc1N1CCOCC1 | 13 | 65* | -17 | 1 | 52* | 72* | 44* | 57* | 34*
CC1=NN(/C(=N\c2nnc(C)s2)Nc2ccccc2)[C@H](c2cccc3ccccc23)S1 | 5 | 70* | -12 | 16 | -6 | 47* | 2 | 0 | 11
CCc1nc2c(OCC(=O)c3ccc(Cl)cc3Cl)cccn2c1N(C=O)Cc1ccccc1 | · | 0 | · | · | 12 | · | · | · | ·
COC(=O)c1cc2c(c3c4cc(OC)ccc4n(S(=O)(=O)c4cccc(C)c4)c13)C(=O)N(Cc1ccccc1OC)C2 | · | -1 | · | · | -42 | · | · | · | ·
C[C@@H]1CN([C@@H](C)CO)C(=O)c2cccc(NC(=O)C3CCCCC3)c2O[C@@H]1CN(C)C(=O)NC1CCCCC1 | 1 | 4 | -3 | -1 | 17 | · | · | · | ·
CN(c1ccccc1)S(=O)(=O)c1cccc(C(=O)OCC(=O)NCc2ccccc2)c1 | 3 | 5 | -5 | 1 | 25 | · | · | · | ·
COc1cc(Cl)c(C)cc1NC(=O)c1ccc(S(C)(=O)=O)cc1 | 0 | 0 | -22 | 0 | 27 | · | · | · | ·
O=C(Nc1ccc(OCc2ccccc2)cc1)Nc1cccnc1 | 3 | 4 | -2 | 3 | 14 | · | · | · | ·
CCOC(=O)[C@H]1[C@H]2COc3cc(OC)ccc3[C@@H]2N2C(=O)CN(CC3CCCO3)C(=O)[C@@]12C (some centres undefined) | 0 | 0 | -3 | 0 | 14 | · | · | · | ·
CCOC(=O)C1=C(N)N2C(=O)C(C)SC2=C(C(=O)OCC)C1c1ccccc1 (centres undefined) | 1 | 7 | -10 | 0 | 3 | · | · | · | ·
CCCCN1C(=O)C(=O)NC[C@H]1Cc1cccc2ccccc12 | · | -1 | · | · | -9 | · | · | · | ·
COc1cccc(-c2nc(CS(=O)(=O)CC(=O)N3CCc4ccccc4C3)c(C)o2)c1 | 2 | 67* | -9 | -1 | 1 | 87* | 3 | 43 | 9
O=[N+]([O-])c1ccc(S(=O)(=O)NNC(=S)NCCc2ccccc2)cc1 | 1 | 52* | -6 | 0 | -23 | 56* | 3 | 6 | 7
COc1ccc(-c2[nH]c(-c3ccc(C)cc3)nc2SCC(=O)Nc2nccs2)cc1 | 0 | 4 | -5 | -2 | 18 | · | · | · | ·
NS(=O)(=O)c1ccc(NC(=S)NCCc2ccccc2)cc1 | 0 | 54* | -5 | 1 | 33 | 82* | 1 | 68* | 4
COc1ccc(CC(N)c2csc(Nc3cccc(OC)n3)n2)cc1 (centres undefined) | · | 61* | · | · | 26 | 71* | 30* | 35 | 29*

Source: PubChem (The Scripps Research Institute Molecular Screening Center)
